Measurements taken from ChEMBL document CHEMBL1151761, “Radiohalogenated prostate-specific membrane antigen (PSMA)-based ureas as imaging agents for prostate cancer” (J Med Chem, 2008).

Assays:
Type in all cases: ADME, organism-based
[1] = Ratio of drug level in tumor to muscle of human PSMA expressing PC3 PIP and PSMA deficient human PC3 flu cells xenografted SCID mouse at 2 uCi, iv after 2 hrs; conditions: in vivo
In short: (§1)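 Male SCID mice carried subcutaneous PSMA+ PC-3 PIP (left shoulder) and PC-3 flu (right shoulder) xenografts, 1-5 × 10^6 cells in HBSS, and were used at 3-5 mm tumor diameter. Tail-vein injection of 2 µCi radioligand; four mice per time point, killed by cervical dislocation. %ID/g from a standard dilution of the dose, decay-corrected, mean ± SD; PIP tumor:organ ratios.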

[2] = Ratio of drug level in PC3 PIP tumor to PC3 flu tumor of human PSMA expressing PC3 PIP and PSMA deficient human PC3 flu cells xenografted SCID mouse at 2 uCi, iv after 5 hrs; conditions: in vivo; in short: as §1
Kidney = assay: Biodistribution in kidney of PSMA expressing human PC3 PIP and PSMA deficient human PC3 flu cells xenografted SCID mouse at 2 uCi, iv after 30 mins; conditions: in vivo, 0.5 h
[3] = Biodistribution in PC3 PIP tumor of PSMA expressing human PC3 PIP and PSMA deficient human PC3 flu cells xenografted SCID mouse at 2 uCi, iv after 30 mins; conditions: in vivo, 0.5 h; in short: as §1
Lung [4] = assay: Biodistribution in lung of PSMA expressing human PC3 PIP and PSMA deficient human PC3 flu cells xenografted SCID mouse at 2 uCi, iv after 60 mins; conditions: in vivo, 1 h
Liver = assay: Biodistribution in liver of PSMA expressing human PC3 PIP and PSMA deficient human PC3 flu cells xenografted SCID mouse at 2 uCi, iv after 60 mins; conditions: in vivo, 1 h
Spleen [5] = assay: Biodistribution in spleen of PSMA expressing human PC3 PIP and PSMA deficient human PC3 flu cells xenografted SCID mouse at 2 uCi, iv after 60 mins; conditions: in vivo, 1 h
Muscle tissue = assay: Biodistribution in muscle of PSMA expressing human PC3 PIP and PSMA deficient human PC3 flu cells xenografted SCID mouse at 2 uCi, iv after 60 mins; conditions: in vivo, 1 h
[6] = Biodistribution in PC3 PIP tumor of PSMA expressing human PC3 PIP and PSMA deficient human PC3 flu cells xenografted SCID mouse at 2 uCi, iv after 60 mins; conditions: in vivo, 1 h
Lung [7] = assay: Biodistribution in lung of PSMA expressing human PC3 PIP and PSMA deficient human PC3 flu cells xenografted SCID mouse at 2 uCi, iv after 2 hrs; conditions: in vivo
Pancreas [8] = assay: Biodistribution in pancreas of PSMA expressing human PC3 PIP and PSMA deficient human PC3 flu cells xenografted SCID mouse at 2 uCi, iv after 2 hrs; conditions: in vivo
Spleen [9] = assay: Biodistribution in spleen of PSMA expressing human PC3 PIP and PSMA deficient human PC3 flu cells xenografted SCID mouse at 2 uCi, iv after 2 hrs; conditions: in vivo
[10] = Biodistribution in small intestine of PSMA expressing human PC3 PIP and PSMA deficient human PC3 flu cells xenografted SCID mouse at 2 uCi, iv after 2 hrs; conditions: in vivo; in short: as §1
[11] = Biodistribution in large intestine of PSMA expressing human PC3 PIP and PSMA deficient human PC3 flu cells xenografted SCID mouse at 2 uCi, iv after 2 hrs; conditions: in vivo; in short: as §1
Pancreas [12] = assay: Biodistribution in pancreas of PSMA expressing human PC3 PIP and PSMA deficient human PC3 flu cells xenografted SCID mouse at 2 uCi, iv after 5 hrs; conditions: in vivo
[13] = Biodistribution in small intestine of PSMA expressing human PC3 PIP and PSMA deficient human PC3 flu cells xenografted SCID mouse at 2 uCi, iv after 5 hrs; conditions: in vivo; in short: as §1
[14] = Ratio of drug level in tumor to kidney of human PSMA expressing PC3 PIP and PSMA deficient human PC3 flu cells xenografted SCID mouse at 2 uCi, iv after 30 mins; conditions: in vivo, 0.5 h; in short: as §1
[15] = Ratio of drug level in tumor to muscle of human PSMA expressing PC3 PIP and PSMA deficient human PC3 flu cells xenografted SCID mouse at 2 uCi, iv after 30 mins; conditions: in vivo, 0.5 h; in short: as §1
[16] = Ratio of drug level in tumor to large intestine of human PSMA expressing PC3 PIP and PSMA deficient human PC3 flu cells xenografted SCID mouse at 2 uCi, iv after 30 mins; conditions: in vivo, 0.5 h; in short: as §1
[17] = Ratio of drug level in tumor to heart of human PSMA expressing PC3 PIP and PSMA deficient human PC3 flu cells xenografted SCID mouse at 2 uCi, iv after 60 mins; conditions: in vivo, 1 h; in short: as §1
[18] = Ratio of drug level in tumor to lung of human PSMA expressing PC3 PIP and PSMA deficient human PC3 flu cells xenografted SCID mouse at 2 uCi, iv after 60 mins; conditions: in vivo, 1 h; in short: as §1
[19] = Ratio of drug level in tumor to stomach of human PSMA expressing PC3 PIP and PSMA deficient human PC3 flu cells xenografted SCID mouse at 2 uCi, iv after 60 mins; conditions: in vivo, 1 h
In short: (§2)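 Male SCID mice carried subcutaneous xenografts: PSMA+ PC-3 PIP behind the left shoulder and PSMA− PC-3 flu behind the right, 1–5 × 10^6 cells in HBSS. Mice were used at 3–5 mm tumor diameter. 2 μCi was given by tail vein, and 4 mice per time point were killed by cervical dislocation. %ID/g came from a standard dilution of the dose, decay-corrected. Ratio is PIP tumor %ID/g to organ %ID/g.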

[20] = Ratio of drug level in tumor to muscle of human PSMA expressing PC3 PIP and PSMA deficient human PC3 flu cells xenografted SCID mouse at 2 uCi, iv after 60 mins; conditions: in vivo, 1 h; in short: as §1
[21] = Ratio of drug level in tumor to large intestine of human PSMA expressing PC3 PIP and PSMA deficient human PC3 flu cells xenografted SCID mouse at 2 uCi, iv after 60 mins; conditions: in vivo, 1 h; in short: as §1
[22] = Ratio of drug level in tumor to lung of human PSMA expressing PC3 PIP and PSMA deficient human PC3 flu cells xenografted SCID mouse at 2 uCi, iv after 2 hrs; conditions: in vivo; in short: as §1
[23] = Ratio of drug level in tumor to pancreas of human PSMA expressing PC3 PIP and PSMA deficient human PC3 flu cells xenografted SCID mouse at 2 uCi, iv after 2 hrs; conditions: in vivo; in short: as §1
[24] = Ratio of drug level in tumor to bladder of human PSMA expressing PC3 PIP and PSMA deficient human PC3 flu cells xenografted SCID mouse at 2 uCi, iv after 2 hrs; conditions: in vivo; in short: as §1
[25] = Ratio of drug level in tumor to heart of human PSMA expressing PC3 PIP and PSMA deficient human PC3 flu cells xenografted SCID mouse at 2 uCi, iv after 30 mins; conditions: in vivo, 0.5 h; in short: as §1
[26] = Ratio of drug level in tumor to small intestine of human PSMA expressing PC3 PIP and PSMA deficient human PC3 flu cells xenografted SCID mouse at 2 uCi, iv after 5 hrs; conditions: in vivo; in short: as §2
[27] = Ratio of drug level in tumor to bladder of human PSMA expressing PC3 PIP and PSMA deficient human PC3 flu cells xenografted SCID mouse at 2 uCi, iv after 5 hrs; conditions: in vivo; in short: as §1
Stomach = assay: Biodistribution in stomach of PSMA expressing human PC3 PIP and PSMA deficient human PC3 flu cells xenografted SCID mouse at 2 uCi, iv after 30 mins; conditions: in vivo, 0.5 h

SMILES: O=C(O)CC[C@H](NC(=O)N[C@@H](CCCCNC(=O)c1ccc([18F])cc1)C(=O)O)C(=O)O
- Ratio [1]: 19
- Ratio [2]: 35
- Drug uptake (Kidney): 72 % ID/g
- Drug uptake [3]: 8.6 % ID/g
- Drug uptake (Lung [4]): 0.5 % ID/g
- Drug uptake (Liver): 5.8 % ID/g
- Drug uptake (Spleen [5]): 7.2 % ID/g
- Drug uptake (Muscle tissue): 0.5 % ID/g
- Drug uptake [6]: 6.4 % ID/g
- Drug uptake (Lung [7]): 1 % ID/g
- Drug uptake (Pancreas [8]): 0.15 % ID/g
- Drug uptake (Spleen [9]): 4.4 % ID/g
- Drug uptake [10]: 0.3 % ID/g
- Drug uptake [11]: 0.2 % ID/g
- Drug uptake (Pancreas [12]): 0.05 % ID/g
- Drug uptake [13]: 0.1 % ID/g
- Ratio [14]: 0.1
- Ratio [15]: 4
- Ratio [16]: 7
- Ratio [17]: 35
- Ratio [18]: 13
- Ratio [19]: 26
- Ratio [20]: 13
- Ratio [21]: 13
- Ratio [22]: 4
- Ratio [23]: 25
- Ratio [24]: 0.3
- Ratio [25]: 11
- Ratio [26]: 35
- Ratio [27]: 0.7
- Drug uptake (Stomach): 0.8 % ID/g
